Where two headings read alike, the source gives them in different places.
Columns and labels:
RRE = conditions: cited from earlier work
RRE IIB DNA = experiment: Dot blot assay with DNA of the same RRE IIB sequence; assay type: binding, HIV-1
[1] = tested on: loop A/B/bulge A deleted RNA; experiment: Dot blot assay with RRE IIB variant loop A/B/bulge A deleted RNA; assay type: binding, HIV-1
hexaloop RNA = experiment: Dot blot assay with RRE IIB variant hexaloop RNA; assay type: binding, HIV-1
HIV-1 RRE IIB RNA [2] = experiment: Dot blot assay, dissociation constant with wild-type RRE IIB RNA; assay type: binding; conditions: for loss of binding affinity compared to BPBA1: RRE IIB
stem B deleted RNA = experiment: Dot blot assay with RRE IIB variant stem B deleted RNA; assay type: binding, HIV-1
[3] = tested on: loop A(A-G)/B/bulge A deleted RNA; experiment: Dot blot assay with RRE IIB variant loop A; assay type: binding, HIV-1
[4] = biological target: loop B/bulge A deleted RNA; experiment: Dot blot assay with RRE IIB variant loop B/bulge A deleted RNA; assay type: binding, HIV-1
HIV-1 RRE IIB RNA [5] = conditions: read-out: binding affinity (Kd) of hit BPBA; dot blot; cited from earlier work
RRE IIB = experiment: RNase protection; assay type: binding, HIV-1; conditions: on ice
How it was run: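 5′-³²P-labelled RRE-IIB (10 nM) mixed with unlabelled RRE-IIB (200 nM), refolded at 95 °C for 3 min, then snap-cooled on ice. Test compound added in 10 mM Tris pH 7, 100 mM KCl, 10 mM MgCl₂, then 4 hr on ice. Digestion on ice: RNase V1 0.002 U for 10 min; T1 1 U or A 20 ng for 1 hr. Stopped by precipitation, run on 12% urea PAGE with an alkaline-hydrolysis ladder, autoradiography.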

[6] = tested on: stem A/loop A deleted RNA; experiment: Dot blot assay with RRE IIB variant stem A/loop A deleted RNA; assay type: binding, HIV-1

NC[C@@H]1O[C@H](O[C@H]2[C@@H](O)[C@H](O[C@@H]3[C@@H](O)[C@H](N)C[C@H](N)[C@H]3O[C@H]3O[C@H](CN)[C@@H](O)[C@H](O)[C@H]3N)O[C@@H]2CO)[C@H](N)[C@@H](O)[C@@H]1O [neomycin B]
binding to RRE (RRE): submicromolar

(WKK)2*KBBAYWY [BPBA1]
selectivity toward RNA over DNA (RRE IIB DNA; RRE IIB RNA versus RRE IIB DNA): 23 fold
Kd (RRE IIB DNA; read-out: dissociation constant): 31.8 ± 6.6 µM
loss in binding affinity / selectivity relative to RRE IIB [1]: > 75 fold
increase of Kd compared to the wild type (hexaloop RNA): ~ 3 fold
Kd (HIV-1 RRE IIB RNA [2]; read-out: observed Kd in the presence of competing tRNA, 10-fold molar excess of bacterial tRNA relative to RRE IIB): 2.1 µM
Kd (stem B deleted RNA): 3.7 µM
lower affinity relative to RRE IIB [3]: > 10 fold
Kd [4]: 8.7 µM
lower affinity relative to RRE IIB [4]: 6 fold
Kd (HIV-1 RRE IIB RNA [5]): 1.4 µM
protection of RRE IIB from cleavage by RNase A (RRE IIB; BPBA1 up to 20 µM): visibly protected U7, C21, and U36
protection of RRE IIB from cleavage by RNase T1 (RRE IIB; BPBA1 up to 20 µM): no noticeable changes in band intensity
protection of RRE IIB from cleavage by RNase V1 (RRE IIB; region A16 through G19, BPBA1 0.2 µM to 20 µM): concentration dependent protection
lower affinity relative to RRE IIB [6]: > 10 fold

Ac(WKK)*KBBAYWY [LPBA3]
loss of binding affinity compared to BPBA1 (HIV-1 RRE IIB RNA [2]): > 50 fold

WKKGKBBAYWY [LPBA1]
loss of binding affinity compared to BPBA1 (HIV-1 RRE IIB RNA [2]): > 50 fold

WKKGKBBAYWYWKK [LPBA5]
loss of binding affinity compared to BPBA1 (HIV-1 RRE IIB RNA [2]): at least 5 fold

WKKWKKGKBBAYWY [LPBA4]
loss of binding affinity compared to BPBA1 (HIV-1 RRE IIB RNA [2]): at least 5 fold
